Data taken from ChEMBL document CHEMBL3045605, “Synthesis and anticancer evaluation of novel 3,5-diaryl-thiazolo[4,5-d]pyrimidin-2-one derivatives” (2013).

Legend:
Type in all cases: functional
K562 [1] = experiment: Anticancer activity against Homo sapiens (human) K562 cells assessed as cell growth at 10 uM by SRB assay; conditions: read-out: Activity
How it was run: (§1)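 NCI 60-cell human tumour panel (nine cancer types) screened at one concentration, 10−5 M. Cell growth estimated by sulforhodamine B protein staining and reported as percent growth of treated cells relative to untreated controls.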

SR [2] = experiment: Anticancer activity against Homo sapiens (human) SR cells assessed as cell growth at 10 uM by SRB assay; conditions: read-out: Activity
How it was run: (§2)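 NCI 60-cell human tumour panel (leukemia, melanoma, lung, colon, CNS, breast, ovarian, prostate, renal lines) given a single 10−5 M dose. Growth is expressed as percent growth of treated cells relative to untreated controls, with cell growth/viability estimated by sulforhodamine B protein staining.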

HCT-116 [3] = experiment: Anticancer activity against Homo sapiens (human) HCT116 cells assessed as cell growth at 10 uM by SRB assay; conditions: read-out: Activity; how it was run: as §1
CAKI-1 [4] = experiment: Anticancer activity against Homo sapiens (human) CAKI-1 cells assessed as cell growth at 10 uM by SRB assay; conditions: read-out: Activity; how it was run: as §1
SW-620 [5] = experiment: Anticancer activity against Homo sapiens (human) SW620 cells assessed as cell growth at 10 uM by SRB assay; conditions: read-out: Activity; how it was run: as §2
LOX IMVI = experiment: Anticancer activity against Homo sapiens (human) LOXIMVI cells assessed as cell growth at 10 uM by SRB assay; conditions: read-out: Activity; how it was run: as §1
CCRF-CEM [6] = experiment: Anticancer activity against Homo sapiens (human) CCRF-CEM cells assessed as cell growth at 10 uM by SRB assay; conditions: read-out: Activity; how it was run: as §1
NCI-H522 [7] = experiment: Anticancer activity against Homo sapiens (human) NCI-H522 cells assessed as cell growth at 10 uM by SRB assay; conditions: read-out: Activity
How it was run: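 Single-dose screen in the NCI 60-human-tumour-cell-line panel (nine cancer types) at 10−5 M. Cell growth was estimated by sulforhodamine B protein staining and reported as percent growth of treated cells relative to untreated controls.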

[8] = Anticancer activity against Homo sapiens (human) RPMI8266 cells by SRB assay
How it was run: (§3)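 Five-dose NCI 60-cell-line panel testing at tenfold dilutions from 10−4 to 10−8 M, with growth read by sulforhodamine B protein staining. For each cell line: GI50 is the molar concentration giving half growth inhibition; TGI is total growth inhibition (cytostatic); LC50 is the molar concentration killing 50% of the initial cells (cytotoxic).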

HOP-62 = experiment: Anticancer activity against Homo sapiens (human) HOP62 cells by SRB assay
How it was run: (§4)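 NCI 60-line panel, five tenfold dilutions from 10−4 to 10−8 M, growth read by sulforhodamine B staining against untreated controls. From the dose–response per line: GI50 (molar concentration giving half growth inhibition), TGI (molar concentration giving total growth inhibition, cytostatic) and LC50 (molar concentration killing 50% of initial cells, cytotoxic).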

SF-268 = experiment: Anticancer activity against Homo sapiens (human) SF268 cells by SRB assay; how it was run: as §3
SK-OV-3 = experiment: Anticancer activity against Homo sapiens (human) SKOV3 cells by SRB assay; how it was run: as §3
UO-31 = experiment: Anticancer activity against Homo sapiens (human) UO31 cells by SRB assay
How it was run: (§5)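 NCI five-dose follow-up on the 60-line human tumour panel at tenfold dilutions from 10−4 to 10−8 M, with growth read by sulforhodamine B protein assay against untreated controls. For each cell line, GI50 (half growth inhibition), TGI (total growth inhibition) and LC50 (50% death of initial cells) are calculated as molar concentrations.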

NCI-H522 [9] = experiment: Anticancer activity against Homo sapiens (human) NCI-H522 cells by SRB assay; how it was run: as §3
NCI-H23 = experiment: Anticancer activity against Homo sapiens (human) NCI-H23 cells by SRB assay; how it was run: as §3
Hs-578T = experiment: Anticancer activity against Homo sapiens (human) Hs 578T cells by SRB assay; how it was run: as §4
HCT-15 = experiment: Anticancer activity against Homo sapiens (human) HCT15 cells by SRB assay; how it was run: as §4
OVCAR-4 = experiment: Anticancer activity against Homo sapiens (human) OVCAR4 cells by SRB assay; how it was run: as §3
A498 = experiment: Anticancer activity against Homo sapiens (human) A498 cells by SRB assay; how it was run: as §4
786-0 = experiment: Anticancer activity against Homo sapiens (human) 786-0 cells by SRB assay; how it was run: as §4
SF-539 = experiment: Anticancer activity against Homo sapiens (human) SF539 cells by SRB assay; how it was run: as §3
A549 = experiment: Anticancer activity against Homo sapiens (human) A549/ATCC cells by SRB assay; how it was run: as §4
ACHN = experiment: Anticancer activity against Homo sapiens (human) ACHN cells by SRB assay; how it was run: as §4
MCF7 = experiment: Anticancer activity against Homo sapiens (human) MCF7 cells by SRB assay; how it was run: as §4
SF-295 = experiment: Anticancer activity against Homo sapiens (human) SF295 cells by SRB assay; how it was run: as §3
U-251 = experiment: Anticancer activity against Homo sapiens (human) U251 cells by SRB assay; how it was run: as §5
K562 [10] = experiment: Anticancer activity against Homo sapiens (human) K562 cells by SRB assay; how it was run: as §4
[11] = Anticancer activity against Homo sapiens (human) NCI-322M cells by SRB assay; how it was run: as §3
T47D = experiment: Anticancer activity against Homo sapiens (human) T47D cells by SRB assay; how it was run: as §5
CAKI-1 [12] = experiment: Anticancer activity against Homo sapiens (human) CAKI-1 cells by SRB assay; how it was run: as §4
KM12 = experiment: Anticancer activity against Homo sapiens (human) KM12 cells by SRB assay; how it was run: as §4
SK-MEL-2 = experiment: Anticancer activity against Homo sapiens (human) SK-MEL-2 cells by SRB assay; how it was run: as §3
SW-620 [13] = experiment: Anticancer activity against Homo sapiens (human) SW620 cells by SRB assay; how it was run: as §5
OVCAR-3 = experiment: Anticancer activity against Homo sapiens (human) OVCAR3 cells by SRB assay; how it was run: as §3
SNB-75 = experiment: Anticancer activity against Homo sapiens (human) SNB75 cells by SRB assay; how it was run: as §3
OVCAR-5 = experiment: Anticancer activity against Homo sapiens (human) OVCAR5 cells by SRB assay; how it was run: as §3
RXF 393 = experiment: Anticancer activity against Homo sapiens (human) RXF393 cells by SRB assay; how it was run: as §3
HT-29 = experiment: Anticancer activity against Homo sapiens (human) HT-29 cells by SRB assay; how it was run: as §4
BT-549 = experiment: Anticancer activity against Homo sapiens (human) BT549 cells by SRB assay; how it was run: as §4
SK-MEL-28 = experiment: Anticancer activity against Homo sapiens (human) SK-MEL-28 cells by SRB assay; how it was run: as §3
Malme-3M = experiment: Anticancer activity against Homo sapiens (human) MALME-3M cells by SRB assay; how it was run: as §4
SK-MEL-5 = experiment: Anticancer activity against Homo sapiens (human) SK-MEL-5 cells by SRB assay; how it was run: as §3
MDA-MB-435 = experiment: Anticancer activity against Homo sapiens (human) MDA-MB-435 cells by SRB assay; how it was run: as §3
UACC-257 = experiment: Anticancer activity against Homo sapiens (human) UACC257 cells by SRB assay; how it was run: as §5
EKVX = experiment: Anticancer activity against Homo sapiens (human) EKVX cells by SRB assay; how it was run: as §4
NCI-H460 = experiment: Anticancer activity against Homo sapiens (human) NCI-H460 cells by SRB assay; how it was run: as §3
HCT-116 [14] = experiment: Anticancer activity against Homo sapiens (human) HCT116 cells by SRB assay; how it was run: as §4
SNB-19 = experiment: Anticancer activity against Homo sapiens (human) SNB19 cells by SRB assay; how it was run: as §3
CCRF-CEM [15] = experiment: Anticancer activity against Homo sapiens (human) CCRF-CEM cells by SRB assay; how it was run: as §4
PC-3 = experiment: Anticancer activity against Homo sapiens (human) PC3 cells by SRB assay; how it was run: as §3
TK-10 = experiment: Anticancer activity against Homo sapiens (human) TK10 cells by SRB assay; how it was run: as §5
M14 = experiment: Anticancer activity against Homo sapiens (human) M14 cells by SRB assay; how it was run: as §4
DU-145 = experiment: Anticancer activity against Homo sapiens (human) DU145 cells by SRB assay; how it was run: as §4
HOP-92 = experiment: Anticancer activity against Homo sapiens (human) HOP92 cells by SRB assay; how it was run: as §4
SN12C = experiment: Anticancer activity against Homo sapiens (human) SN12C cells by SRB assay; how it was run: as §3
COLO 205 = experiment: Anticancer activity against Homo sapiens (human) COLO205 cells by SRB assay; how it was run: as §4
UACC-62 = experiment: Anticancer activity against Homo sapiens (human) UACC62 cells by SRB assay; how it was run: as §5
IGROV-1 = experiment: Anticancer activity against Homo sapiens (human) IGROV1 cells by SRB assay; how it was run: as §4
NCI/ADR-RES = experiment: Anticancer activity against Homo sapiens (human) NCI/ADR-RES cells by SRB assay; how it was run: as §3
OVCAR-8 = experiment: Anticancer activity against Homo sapiens (human) OVCAR8 cells by SRB assay; how it was run: as §3
SR [16] = experiment: Anticancer activity against Homo sapiens (human) SR cells by SRB assay; how it was run: as §5

O=c1sc2c(Cl)nc(-c3ccc(F)cc3)nc2n1-c1ccccc1
growth at 10 µM (K562 [1]): 35.8% | growth at 10 µM (SR [2]): 28.6% | growth at 10 µM (HCT-116 [3]): 40.5% | growth at 10 µM (CAKI-1 [4]): 41.8%

O=c1sc2c(Cl)nc(-c3ccc(Cl)cc3)nc2n1-c1ccccc1
growth at 10 µM (K562 [1]): 34.6% | growth at 10 µM (SW-620 [5]): 47.6% | growth at 10 µM (LOX IMVI): 24.4% | growth at 10 µM (SR [2]): 21.5% | growth at 10 µM (HCT-116 [3]): 29.3% | growth at 10 µM (CCRF-CEM [6]): 33.6% | growth at 10 µM (NCI-H522 [7]): 5.19%

O=c1[nH]c(-c2ccccc2)nc2c1sc(=O)n2-c1ccccc1
growth at 10 µM (CAKI-1 [4]): 26.8%

Nc1nc2[nH]cnc2c(=S)[nH]1 [THIOGUANINE]
GI50 [8]: 1260 nM | GI50 (HOP-62): 794 nM | GI50 (SF-268): 1260 nM | GI50 (SK-OV-3): 501 nM | GI50 (UO-31): 794 nM | GI50 (NCI-H522 [9]): 2000 nM | GI50 (NCI-H23): 3.16 µM | GI50 (Hs-578T): 6.31 µM | GI50 (HCT-15): 2510 nM | GI50 (OVCAR-4): 5.01 µM | GI50 (A498): 25.1 µM | GI50 (786-0): 1580 nM | GI50 (SF-539): 631 nM | GI50 (A549): 5.01 µM | GI50 (ACHN): 3.98 µM | GI50 (MCF7): 501 nM | GI50 (SF-295): 1260 nM | GI50 (U-251): 10 µM | GI50 (K562 [10]): 100 µM | GI50 [11]: 25.1 µM | GI50 (T47D): 10 µM | GI50 (CAKI-1 [12]): 316 nM | GI50 (KM12): 3.16 µM | GI50 (SK-MEL-2): 1580 nM | GI50 (SW-620 [13]): 3.98 µM | GI50 (OVCAR-3): 1580 nM | GI50 (SNB-75): 1000 nM | GI50 (OVCAR-5): 501 nM | GI50 (RXF 393): 501 nM | GI50 (HT-29): 1260 nM | GI50 (BT-549): 1260 nM | GI50 (SK-MEL-28): 6.31 µM | GI50 (Malme-3M): 3.16 µM | GI50 (SK-MEL-5): 2510 nM | GI50 (MDA-MB-435): 501 nM | GI50 (UACC-257): 6.31 µM | GI50 (EKVX): 3.98 µM | GI50 (NCI-H460): 1000 nM | GI50 (HCT-116 [14]): 631 nM | GI50 (SNB-19): 79.4 µM | GI50 (CCRF-CEM [15]): 316 nM | GI50 (PC-3): 3.16 µM | GI50 (TK-10): 501 nM | GI50 (M14): 631 nM | GI50 (DU-145): 501 nM | GI50 (HOP-92): 1580 nM | GI50 (SN12C): 7.94 µM | GI50 (COLO 205): 2510 nM | GI50 (UACC-62): 398 nM | GI50 (IGROV-1): 6.31 µM | GI50 (NCI/ADR-RES): 398 nM | GI50 (OVCAR-8): 398 nM | GI50 (SR [16]): 631 nM
